{"source": "PubChem BioAssay AID465", "about": "(The Scripps Research Institute Molecular Screening Center, 2006)", "note": "The campaign covered roughly 62,000 compounds. About 130 (0.21%) were called active.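 The calls were made as follows: active = inhibition above the mean of all tested compounds plus 3 SD (cut at about 40% in these data); inactive = the rest.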 The full list was thinned out, with actives kept by preference."}
{"assay": "inhibitors of PMA/ionomycin-induced NF-kB reporter, primary screen, antigen receptor NF-kB inhibitor project, cell-based, HEK-293 luciferase reporter, luminescence (AID 465);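 also: 0% = stimulated DMSO wells and 100% = 10 µM reference inhibitor 5653914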", "conditions": "HEK-293 NF-kB luciferase reporter, at 3 µM, active compounds read high", "outline": "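Reagent: PMA plus ionomycin mix as NF-kB-activating stimulus. Assay system: NF-kB luciferase reporter HEK-293 cells. Technique: luminescence from luciferase substrate reagent. Incubation: 1 h compound pre-incubation, 16 h PMA/ionomycin at 37 °C. Benchmarks: DMSO only as uninhibited control, 10 µM reference inhibitor as full inhibition. Repeats: tested once.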"}
{"smiles": "CC(=O)c1c(C)n([O-])c2ccccc2[n+]1=O", "inhibition": "12.7% (inactive)"}
{"smiles": "O=C(CN1C2CCC1CC(NC(=O)C1CC1)C2)NCc1ccccc1", "note": "(stereo not drawn)", "inhibition": "7.7% (inactive)"}
{"smiles": "c1n[nH]c(NCc2ccc3c(c2)OCO3)n1", "inhibition": "0.1% (inactive)"}
{"smiles": "O=C(NCCN1CCOCC1)[C@H](Cc1ccccc1)N1C(=O)c2ccccc2C1=O", "inhibition": "3.6% (inactive)"}
{"smiles": "CCOC(=O)N1CCN(C(=O)c2nn(-c3ccc(C)cc3)c(=O)c3c2c2ccccc2n3C)CC1", "inhibition": "20.4% (inactive)"}
{"smiles": "O=C(NCCN=C1NS(=O)(=O)c2ccccc21)c1ccc(S(=O)(=O)N2CCOCC2)cc1", "inhibition": "11.1% (inactive)"}
{"smiles": "CC(C)Cc1ccc(S(=O)(=O)N2CCN(C(=O)c3ccco3)CC2)cc1", "inhibition": "9.1% (inactive)"}
{"smiles": "CC(Sc1nncs1)C(=O)NCc1ccc2c(c1)OCO2", "note": "(stereo not drawn)", "inhibition": "-5.2% (inactive)"}
{"smiles": "O=C(CCC(=O)N1CCN(S(=O)(=O)c2ccccc2)CC1)NC1CCCc2ccccc21", "note": "(stereo not drawn)", "inhibition": "15.4% (inactive)"}
{"smiles": "CC1CN(C(=O)CN2C(=O)NC(C)(c3ccccc3)C2=O)CC(C)O1", "note": "(stereo not drawn)", "inhibition": "6.5% (inactive)"}
{"smiles": "CCOC(=O)N1CCN(C(=O)c2cc3c(ccc4ccccc43)oc2=O)CC1", "inhibition": "12.5% (inactive)"}
{"smiles": "O=S(=O)(NCc1cccnc1)c1ccc(Br)s1", "inhibition": "10.6% (inactive)"}
{"smiles": "Cc1cc(Cl)c(S(=O)(=O)NCCC(=O)O)cc1OCC(N)=O", "inhibition": "1.4% (inactive)"}
{"smiles": "O=P(c1cccs1)(c1cccs1)c1cccs1", "inhibition": "22.9% (inactive)"}
{"smiles": "CCOC(=O)N1CCN(C(=O)CN(c2ccc(C)c(C)c2)S(=O)(=O)c2ccccc2)CC1", "inhibition": "10.2% (inactive)"}
{"smiles": "CCCCOc1ccc(-c2nnc(-c3ccco3)o2)cc1", "inhibition": "-34% (inactive)"}
{"smiles": "CC(=O)Oc1ccc(C(=O)Nc2nccs2)cc1", "inhibition": "11.8% (inactive)"}
{"smiles": "COCc1[nH]nc2c1C(C1C=CCCC1)C(C#N)=C(N)O2", "note": "(stereo not drawn)", "inhibition": "-9.1% (inactive)"}
{"smiles": "COCCNC(=O)CN(C(=O)CCC(=O)Nc1cc(C)on1)c1ccc(C)cc1C", "inhibition": "1.1% (inactive)"}
{"smiles": "Cc1ccccc1CSCC(=O)NC(=O)NC(C)(C)C", "inhibition": "-1.2% (inactive)"}
{"smiles": "CCCS(=O)(=O)C(=C1Nc2ccccc2N1)S(=O)(=O)CCC", "inhibition": "3.3% (inactive)"}
{"smiles": "Cc1ccc(C(=O)Nc2nnc(-c3ccncc3)s2)o1", "inhibition": "7.3% (inactive)"}
{"smiles": "Cc1nn(-c2ccccc2)c(C)c1C(=O)OCC(=O)NC(=O)NC1CCCCC1", "inhibition": "8.4% (inactive)"}
{"smiles": "O=C(c1ccc2c(c1)OCCO2)C1CCN(S(=O)(=O)c2cccc(F)c2)CC1", "inhibition": "6.7% (inactive)"}
{"smiles": "COc1ccc(OC)c(NC(=O)CSc2nc3cccnc3n2C)c1", "inhibition": "18.9% (inactive)"}
{"smiles": "O=C(Nc1c(C(=O)N2CCCCC2)cnn1-c1ccccc1)c1ccco1", "inhibition": "-3.8% (inactive)"}
{"smiles": "CCc1cc(=O)oc2cc(OCC(=O)N3CCCc4ccccc43)ccc12", "inhibition": "12.9% (inactive)"}
{"smiles": "CCOC(=O)c1cnc(SCC(=O)NCc2ccco2)nc1N", "inhibition": "-2% (inactive)"}
{"smiles": "CCOC(=O)c1cccc(NC(=O)C2CCCN(S(=O)(=O)c3cnc[nH]3)C2)c1", "note": "(stereo not drawn)", "inhibition": "11.6% (inactive)"}
{"smiles": "CCC(c1nnnn1C1CCCC1)N(Cc1cccs1)Cc1cc2cccc(C)c2[nH]c1=O", "note": "(stereo not drawn)", "inhibition": "1.1% (inactive)"}
{"smiles": "O=C(O)CCCC(=O)Nc1ccccc1-n1ccnc1", "inhibition": "-1.2% (inactive)"}
{"smiles": "CCOc1ncccc1C(=O)OCc1cn2cc(Cl)ccc2n1", "inhibition": "7.4% (inactive)"}
{"smiles": "CNC(=O)CN1C(=O)c2ccccc2S1(=O)=O", "inhibition": "16.9% (inactive)"}
{"smiles": "Cc1ccc(NC(=O)CN2CCC3(O)CCCCC3C2c2ccc3c(c2)OCO3)c(C)c1", "note": "(stereo not drawn)", "inhibition": "0.9% (inactive)"}
{"smiles": "O=C(CCn1c(=O)oc2ccccc21)Nc1ccon1", "inhibition": "6.5% (inactive)"}
{"smiles": "O=C(O)C1CCCN1S(=O)(=O)c1ccc2c(c1)CCC2", "note": "(stereo not drawn)", "inhibition": "15.4% (inactive)"}
{"smiles": "O=C1NC(c2ccncc2)Nc2sc3c(c21)CCCC3", "note": "(stereo not drawn)", "inhibition": "8% (inactive)"}
{"smiles": "CC1(C)CC(=O)C2=C(C1)NCN(CCCN1CCOCC1)C2", "inhibition": "3.7% (inactive)"}
{"smiles": "COc1ccc(C(=O)Nc2ccc3c(c2)OCO3)cc1OC", "inhibition": "-6.2% (inactive)"}
{"smiles": "COc1ccccc1NC(=O)CN1CCN(S(=O)(=O)c2ccc(Br)cc2)CC1", "inhibition": "4.2% (inactive)"}
{"smiles": "Cc1cc(=O)oc(C)c1C(=O)NCc1ccc(F)cc1", "inhibition": "4.5% (inactive)"}
{"smiles": "O=C(c1cccc(C(=O)N2CCc3ccccc32)n1)N1CCc2ccccc21", "inhibition": "1.5% (inactive)"}
{"smiles": "CCNC(=O)CCc1nc(-c2ccc(C(C)(C)C)cc2)no1", "inhibition": "79.1% (active)"}
{"smiles": "O=C(CN1CCN(C(=O)c2ccco2)CC1)Nc1ccc(Cl)c(C(F)(F)F)c1", "inhibition": "3.2% (inactive)"}
{"smiles": "COc1ccc2c(c1)CCc1c(C(=O)Nc3c(C)n(C)n(-c4ccccc4)c3=O)noc1-2", "inhibition": "23.3% (inactive)"}
{"smiles": "O=C(NCCCCO)C(F)(F)C(F)(F)C(F)(F)C(=O)NCCCCO", "inhibition": "13.3% (inactive)"}
{"smiles": "CNC(=O)CSc1nnc(CCc2ccccc2)n1-c1ccccc1", "inhibition": "11.6% (inactive)"}
{"smiles": "COc1ccc(O)c(C(=O)c2cnc3onc(C(C)C)c3c2)c1", "inhibition": "8.8% (inactive)"}
{"smiles": "CC1C(c2ccccc2)=[N+]([O-])C2(CCCC2)N1O", "note": "(stereo not drawn)", "inhibition": "5.7% (inactive)"}
{"smiles": "CCN(CC)CCNC(=O)Cn1cnc2sc(C)c(S(=O)(=O)N3CCOCC3)c2c1=O", "inhibition": "4.3% (inactive)"}
{"smiles": "COC(=O)[C@H](C)NC(=O)Nc1ccc(OC(F)(F)F)cc1", "inhibition": "11.6% (inactive)"}
{"smiles": "CCOc1ccc(OCC)c(NC(=O)C(NS(=O)(=O)c2ccc3c(c2)oc(=O)n3C)C(C)C)c1", "note": "(stereo not drawn)", "inhibition": "12.5% (inactive)"}
{"smiles": "CC(=O)Nc1ccc(S(=O)(=O)N2CCCC2C(=O)O)cc1", "note": "(stereo not drawn)", "inhibition": "6.9% (inactive)"}
{"smiles": "CCCCN(C)Cc1c(C)[nH]c2ccc(Cl)cc2c1=O", "inhibition": "9.1% (inactive)"}
{"smiles": "Cc1c(C(=O)N2CC(C)OC(C)C2)sc2nc(-c3ccccc3)cn12", "note": "(stereo not drawn)", "inhibition": "-1.4% (inactive)"}
{"smiles": "CCCn1c(SCC(=O)Nc2cccc(C(=O)OCC)c2)nnc1-c1ccoc1C", "inhibition": "-4.2% (inactive)"}
{"smiles": "O=C1NC(Nc2nc3ccccc3s2)(C(F)(F)F)C(=O)N1C1CCCCC1", "note": "(stereo not drawn)", "inhibition": "50.1% (active)"}
{"smiles": "CC(=O)N1CCN(c2ccc(NCc3ccc(C(C)C)cc3)cc2)CC1", "inhibition": "-0.9% (inactive)"}
{"smiles": "CCOC(=O)N1CCN(C(=O)COc2ccc(Br)cc2)CC1", "inhibition": "3.3% (inactive)"}
{"smiles": "CCN(CC)C(=O)N1CCN(C(=O)c2ccc(C)cn2)CC1", "inhibition": "4.3% (inactive)"}
{"smiles": "CS(=O)(=O)N1CCN(C(=O)Cc2ccccc2)CC1", "inhibition": "5.7% (inactive)"}
{"smiles": "Cc1csc(NC(=O)C2CCCN2C(=O)OCC(C)C)n1", "note": "(stereo not drawn)", "inhibition": "3.7% (inactive)"}
{"smiles": "C=CCC(NCCCO)c1cccc(OC)c1OC", "note": "(stereo not drawn)", "inhibition": "7.1% (inactive)"}
{"smiles": "CC(C)(C)OC(=O)c1c(N)n(CCCN2CCCC2=O)c2nc3ccccc3nc12", "inhibition": "11.9% (inactive)"}
{"smiles": "O=C(Nc1cnccn1)c1cccnc1", "inhibition": "14.9% (inactive)"}
{"smiles": "Cc1cc(=O)n2c3c(cccc13)CCC2", "inhibition": "7.5% (inactive)"}
{"smiles": "Cc1nc2ccc(S(=O)(=O)NCC(=O)O)cc2s1", "inhibition": "-0.6% (inactive)"}
{"smiles": "Cc1ccnc(N2CCC(C(=O)NC3CCCCCC3)CC2)n1", "inhibition": "11.5% (inactive)"}
{"smiles": "Cc1ccc(NC(=O)CCNS(=O)(=O)c2ccc3c(c2)oc(=O)n3C)cc1C", "inhibition": "13.6% (inactive)"}
{"smiles": "CC(CCO)Nc1nc2c([nH]1)c(=O)n(C)c(=O)n2C", "note": "(stereo not drawn)", "inhibition": "22.2% (inactive)"}
{"smiles": "O=C(C(NS(=O)(=O)c1cccc2nsnc12)c1ccccc1)N1CCN(c2ccccn2)CC1", "note": "(stereo not drawn)", "inhibition": "10.9% (inactive)"}
{"smiles": "CCc1c(C)nc2cc(-c3cccs3)[nH]n2c1=O", "inhibition": "0.4% (inactive)"}
{"smiles": "Cc1ccsc1C(=O)OCC(=O)c1cc(C)n(CC2CCCO2)c1C", "note": "(stereo not drawn)", "inhibition": "55.2% (active)"}
{"smiles": "O=C(CSc1ncccn1)NC(=O)NCc1ccccc1", "inhibition": "13.2% (inactive)"}
{"smiles": "C(=C\\c1ccccc1)/CSc1nnc(-c2cccnc2)n1Cc1ccco1", "inhibition": "11.5% (inactive)"}
{"smiles": "Nc1ccc(SCCN2C(=O)c3ccccc3C2=O)cc1", "inhibition": "6.7% (inactive)"}
{"smiles": "CCC1Oc2ccc(Cl)cc2N(CC(=O)O)C1=O", "note": "(stereo not drawn)", "inhibition": "10.2% (inactive)"}
{"smiles": "CCC(=O)Nc1cccc(NC(=O)CSc2nnc(-c3ccc(NS(C)(=O)=O)cc3)n2C)c1", "inhibition": "1.5% (inactive)"}
{"smiles": "Cc1ccc(C)c(S(=O)(=O)N2CC(=O)Nc3ccccc32)c1", "inhibition": "13.2% (inactive)"}
{"smiles": "COc1ccc2c(Cl)c(-c3nnco3)sc2c1", "inhibition": "26.5% (inactive)"}
{"smiles": "CC1CCCCC1NC(=O)CCS(=O)(=O)c1cccc2nonc12", "note": "(stereo not drawn)", "inhibition": "10.9% (inactive)"}
{"smiles": "O=C(COC(=O)C12CC3CC(CC(C3)C1)C2)NCc1ccco1", "inhibition": "3.7% (inactive)"}
{"smiles": "Cn1nnnc1SCC(=O)N1CCN(Cc2ccccc2)CC1", "inhibition": "10.7% (inactive)"}
{"smiles": "CC(C)CCn1c(CN(C)Cc2ccccc2)nc2c1c(=O)n(C)c(=O)n2C", "inhibition": "10.4% (inactive)"}
{"smiles": "Cc1ccc2nc(S(=O)(=O)O)[nH]c2c1", "inhibition": "13.2% (inactive)"}
{"smiles": "Cc1nc(C)c(C(=O)Nc2ccc(C)c(F)c2)o1", "inhibition": "19.9% (inactive)"}
{"smiles": "O=C(Nc1cccc2c1CCCC2)C1CCN(C(=O)NC2CCCCC2)CC1", "inhibition": "16.4% (inactive)"}
{"smiles": "O=S(=O)(/C=C/c1ccccc1)NCCc1ccccn1", "inhibition": "3.3% (inactive)"}
{"smiles": "CCOC(=O)CSc1nnc(CNC(=O)c2cccs2)n1-c1cc(OC)ccc1OC", "inhibition": "9.1% (inactive)"}
{"smiles": "CCOc1ccc(OCc2ccc(C(=O)Nc3cccc(C)n3)o2)cc1", "inhibition": "-17.7% (inactive)"}
{"smiles": "Cc1nnc(SCC(=O)N(C(C)C)C(C)C)nc1C", "inhibition": "6.1% (inactive)"}
{"smiles": "Cc1cc(C)c(NC(=O)CS(=O)CC(=O)Nc2cccnc2)c(C)c1", "note": "(stereo not drawn)", "inhibition": "18.1% (inactive)"}
{"smiles": "Cc1cccc2cc(CN(Cc3cccs3)C(c3nnnn3C3CCCC3)C(C)C)c(=O)[nH]c12", "note": "(stereo not drawn)", "inhibition": "42% (active)"}
{"smiles": "Cn1c(NC(=O)c2ccc3c(c2)OCO3)cc(=O)n(C)c1=O", "inhibition": "-1.2% (inactive)"}
{"smiles": "CCCOC(=O)Cc1c(O)c2ccccc2[nH]c1=O", "inhibition": "6.5% (inactive)"}
{"smiles": "O=C(NCc1ccco1)c1cc2sccc2n1Cc1ccc(F)cc1", "inhibition": "19.8% (inactive)"}
{"smiles": "Cc1cccc(-n2c(N)c(C(=O)N3CCN(C)CC3)sc2=S)c1", "inhibition": "8.2% (inactive)"}
{"smiles": "CCOc1ccc(OCC)c(NC(=O)C2CCN(S(=O)(=O)c3c(C)noc3C)CC2)c1", "inhibition": "15.5% (inactive)"}
